Hits are enriched below; roughly 2.3% of the tested compounds scored in any of these assays.
TRPC4 block – inhibitors of mouse TRPC4 channel; AID 2247; Q9QUQ5; actives 0.39% (n = 300,000); B-score at 10 µM; HEK293 TRPC4beta/mu-opioid, DAMGO-evoked Fluo4 calcium flux; active compounds read low;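 active = B-score over 3 SD under the library average, no early fluorescence shift, positive overall ratio signal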
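Material: HEK293 cells with stable TRPC4beta plus mu-opioid receptor expression; probe or stimulus: DAMGO in two steps, submaximal then maximal; technique: Fluo4 calcium fluorescence by kinetic imaging, 5 s 1 Hz baseline; measure: integrated fluorescence ratio relative to baseline, converted to per-well B score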
TRPC4 PAM – TRPC4 (mouse) allosteric potentiation. Q9QUQ5. HEK293 TRPC4beta/mu-opioid, DAMGO EC20, Fluo-4 Ca2+ flux; active compounds read high. B-score at 10 µM. actives 0.42% (n = 310,000). AID 2227;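 active = B-score of calcium response area above 5 SD of library B-scores, with initial fluorescence ratio within 5 SD of library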
TRPC4 agonist – opens the mouse TRPC4 cation channel; Q9QUQ5; HEK293 TRPC4beta/mu-opioid, Fluo4 calcium fluorescence; active compounds read high; B-score at 10 µM; actives 0.49% (n = 310,000); AID 2237;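 active = B-score above 5 SD of library B-scores, and initial fluorescence ratio not above library mean plus 5 SD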;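 also: positive B-score marks a calcium rise read as TRPC4 activation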
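system = HEK293 cells stably co-expressing mouse TRPC4beta and mu-opioid receptor | schedule = Fluo4 dye loading 45 min at room temperature, 110 s recording | measure = B-scored integrated calcium fluorescence ratio | signal = Fluo4 calcium-sensitive dye fluorescence, kinetic, 1 Hz baseline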
TRPC6 activator – activates the mouse TRPC6 cation channel. B-score at 10 µM. Q61143. HEK293-TRPC6 membrane potential dye fluorescence; active compounds read high. actives 0.13% (n = 310,000). AID 2550;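 active = B-score of the integrated fluorescence ratio above library mean plus 3 SD, and starting fluorescence ratio within library mean plus 5 SD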;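 also: higher score means more depolarization so channel activation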
TRPC6 inh – mouse TRPC6 channel inhibition; Q61143; HEK293-TRPC6, membrane potential dye, ACh-evoked depolarization; active compounds read low; B-score at 10 µM; actives 1.1% (n = 310,000); AID 2553;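 active = B-score under library mean minus 3 SD, initial fluorescence not abnormally high, positive integrated signal ratio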;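 also: B-score derived from integrated fluorescence ratio over the kinetic read; more negative B-score means stronger inhibition of depolarization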
A number is an active result; i = inactive.

SMILES	TRPC4 block	TRPC4 PAM	TRPC4 agonist	TRPC6 activator	TRPC6 inh
CN1CCN(NC(=O)CN(C)S(=O)(=O)c2cc(Cl)ccc2Cl)CC1	i	i	84	i	i
Cc1ccc(-n2cccn2)c(CN2CCCC(CNC(=O)c3ccc(F)cc3)C2)c1 (stereo not drawn)	i	i	i	i	i
Cc1ccccc1Cn1c(NC2CCCC2)nc2c1c(=O)[nH]c(=O)n2C	i	i	i	i	i
COc1cc(OC)cc(C(=O)NC(=S)NNC(=O)[C@H]2C[C@@H]2c2ccccc2)c1	i	i	192	i	i
NC(=O)Cc1nc(-c2ccccc2)cs1	i	i	i	i	i
COCCn1c(SCC(=O)NCCc2ccccc2)nc2c([nH]c3ccccc32)c1=O	i	i	i	i	i
CCC(c1nnc(SCC(=O)NCCc2ccc(OC)c(OC)c2)n1Cc1ccccc1)N(C)C (stereo not drawn)	i	i	i	i	i
CC(C)Cn1cc(F)c(=O)n(CC(C)C)c1=O	i	i	i	i	i
COCCNC(=O)C(=O)NCC(c1ccc2c(c1)OCO2)N1CCN(c2ccc(F)cc2)CC1 (stereo not drawn)	i	i	i	i	i
O=C(Nc1ccnn1C1CCN(Cc2cccc(F)c2F)CC1)C1CCCC1	i	i	i	i	i
Cc1cnc(C(=O)OCC(=O)c2ccc(F)c(F)c2)cn1	i	i	i	i	i
CCC(=O)n1nc(-c2cccnc2)nc1NCc1ccc(OC)cc1	i	i	i	i	i
CC(NC(=O)/C(C#N)=C/c1ccc(C(=O)O)cc1)c1ccccc1 (stereo not drawn)	i	i	i	i	i
FC(F)C(F)(F)c1cc(-c2ccc(Cl)cc2)n[nH]1	i	i	50	i	i
COc1ccc(C(=O)N/C(=C/c2ccco2)C(=O)N2CCCCCC2)cc1	i	i	i	i	i
O=C(C[n+]1ccc(C(=O)NCc2ccccc2)cc1)c1ccc(OC(F)F)cc1	i	10	i	i	i
Cc1cc(C)c(CN2CCN(Cc3ccc(C)o3)C(CCO)C2)c(-n2cccn2)c1 (stereo not drawn)	i	i	77	i	i
OCCN(CC#CC(O)(c1ccccc1)c1ccccc1)CCO	i	i	i	i	i
O=C(COc1coc(CN2CCN(c3ccccc3F)CC2)cc1=O)Nc1ccccc1	i	32	i	i	i
CCOC(=O)c1c(NC(=O)COC(=O)c2ccccn2)sc(C(=O)N(C)C)c1C	i	i	i	i	i
Nn1c(-c2cccc([N+](=O)[O-])c2)nc2ccccc2c1=O	i	i	i	i	i
CCOc1ccccc1N(CC(=O)N1CCOCC1)S(=O)(=O)c1ccc(SC)cc1	i	i	175	i	i
CC1CN(C)C(C)c2c1oc1ccc([N+](=O)[O-])cc21 (stereo not drawn)	i	i	115	i	i
Cc1c(Cl)cccc1NC(=S)NCCc1ccccn1	i	i	60	i	i
CCCN1CCC(NC(=O)Cc2cccc(C)c2)CC1	i	i	89	i	i
SMILES	TRPC4 block	TRPC4 PAM	TRPC4 agonist	TRPC6 activator	TRPC6 inh
O=C1/C(=C/c2ccccc2Cl)SC(=S)N1CCCC(=O)N(CCO)c1ccccc1	-6	i	i	i	i
OCc1cn(-c2ccccc2)nc1-c1ccc(-c2nn(-c3ccccc3)cc2CO)cc1	i	i	i	i	i
CCN(CC)CCn1c(NCc2ccco2)nc2ccccc21	i	i	i	i	i
COc1cc(NS(=O)(=O)c2ccc(NC(=O)CCC(=O)O)cc2)nc(OC)n1	i	10	i	i	i
CC(=O)c1ccc(S(=O)(=O)N(C)CCCC(=O)N(C)Cc2c(F)cccc2Cl)cc1	i	i	i	i	i
Cc1cc(C)c2nc(C)cc(N/N=C/c3ccc(O)cc3)c2c1	-6	i	i	i	i
Cc1cc(NC(=O)CCC(=O)N(CC(=O)NC2CCCC2)c2ccc(C)c(F)c2)no1	i	i	i	i	i
COc1ccc(CN2CCNC(=O)C2CC(=O)NC2Cc3ccccc3C2)c(OC)c1 (stereo not drawn)	i	i	i	i	i
COc1ccc(C(O)(C(C)C)C(CN2CCOCC2)c2ccc(Cl)cc2)cc1 (stereo not drawn)	i	12	i	i	i
Cc1cc(C(=O)NC2CC(C)(C)Cc3c2cnn3-c2cccc(F)c2)n(C)n1 (stereo not drawn)	i	i	i	i	i
CCc1ccc(Nc2n[n+](-c3ccccc3)c(/C=C/c3ccccc3)s2)cc1	i	15	i	i	i
